Converted amounts (≈) assume the structure as drawn. The source made the active and inactive calls. The rule behind the calls is not given here.

Series [1] can be described thus: Solubility of compound in 10% hydroxypropyl-beta-cyclodextrin after 24 hrs. The format is physicochemical.
Series [2] is described as follows: AUC in rat plasma at 1 mg/kg, iv. The format is ADME, organism-based. Also noted: dose 1 mg/kg.
In series [3] the target is T1, SUMO-activating enzyme (Homo sapiens) (UniProt Q9UBE0+Q9UBT2). Briefly: Inhibition of SAE in human HCT116 cells xenografted in NCr nude mouse assessed as reduction in SUMO2/3 protein conjugates at 50 mg/kg, iv and measured up to 16 hrs by immunohistochemistry analysis. The format is organism-based. Particulars: HCT-116. In a few lines:
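HCT-116 tumors in female Ncr nude mice, n = 3 per time point, after a single IV dose at t = 0. SUMO2/3 conjugation in tumors measured by IHC at 2, 4, 8 and 16 h. Read-out is nuclei staining positive for SUMO2/3 conjugates over total nuclei, normalized to vehicle-treated animals (time = 0 h), expressed as percent inhibition.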

Series [4] in a line: Apparent permeability across apical to basolateral side in human Caco2 cells. The format is ADME, cell-based. Conditions: Caco-2. (Passage across Caco-2 layers is used to estimate intestinal permeability.)
A short description of series [5]: Inhibition of recombinant UAE (unknown origin) in presence of ATP at Km concentration by HTRF assay. Also noted: species or system Homo sapiens. (In general: In TR-FRET formats the signal depends on donor and acceptor labels being close together.)
For series [6], the system named is OCI-Ly10. The series can be described thus: Antitumor activity against human OCI-Ly10 cells xenografted in CB17 SCID mouse assessed as tumor growth inhibition at 50 mg/kg, iv administered thrice per week for 21 days and measured twice weekly. The format is functional, organism-based. Conditions: time 21.0 day. Summed up: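 Female CB17 SCID mice carrying OCI-Ly10 tumors (~200 mm3) were randomized, n = 8/group, with treatment from Day 1. Schedules were QD x21 (Days 1–21) or QD x3/week (three consecutive dosing days, four off). Tumor volume was measured twice weekly.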
Background: In xenograft studies the graft and the host belong to different species.

For series [7], the target named is T2, NEDD8 activating enzyme (Homo sapiens, UniProt Q8TBC4).
T2 sequence (Q8TBC4 whole entry): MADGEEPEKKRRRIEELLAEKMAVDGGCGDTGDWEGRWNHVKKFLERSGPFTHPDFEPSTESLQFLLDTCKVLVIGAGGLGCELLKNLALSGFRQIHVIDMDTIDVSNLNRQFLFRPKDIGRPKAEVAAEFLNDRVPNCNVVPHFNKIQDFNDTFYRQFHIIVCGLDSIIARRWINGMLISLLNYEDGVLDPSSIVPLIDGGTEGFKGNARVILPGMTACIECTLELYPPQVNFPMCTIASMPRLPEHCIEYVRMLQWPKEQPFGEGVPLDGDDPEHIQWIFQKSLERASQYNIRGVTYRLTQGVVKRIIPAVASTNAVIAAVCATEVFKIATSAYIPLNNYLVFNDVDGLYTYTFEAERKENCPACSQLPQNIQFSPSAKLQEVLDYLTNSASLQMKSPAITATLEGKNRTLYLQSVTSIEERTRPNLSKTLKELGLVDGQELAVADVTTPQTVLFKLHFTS
T2 sequence (Q13564 whole entry): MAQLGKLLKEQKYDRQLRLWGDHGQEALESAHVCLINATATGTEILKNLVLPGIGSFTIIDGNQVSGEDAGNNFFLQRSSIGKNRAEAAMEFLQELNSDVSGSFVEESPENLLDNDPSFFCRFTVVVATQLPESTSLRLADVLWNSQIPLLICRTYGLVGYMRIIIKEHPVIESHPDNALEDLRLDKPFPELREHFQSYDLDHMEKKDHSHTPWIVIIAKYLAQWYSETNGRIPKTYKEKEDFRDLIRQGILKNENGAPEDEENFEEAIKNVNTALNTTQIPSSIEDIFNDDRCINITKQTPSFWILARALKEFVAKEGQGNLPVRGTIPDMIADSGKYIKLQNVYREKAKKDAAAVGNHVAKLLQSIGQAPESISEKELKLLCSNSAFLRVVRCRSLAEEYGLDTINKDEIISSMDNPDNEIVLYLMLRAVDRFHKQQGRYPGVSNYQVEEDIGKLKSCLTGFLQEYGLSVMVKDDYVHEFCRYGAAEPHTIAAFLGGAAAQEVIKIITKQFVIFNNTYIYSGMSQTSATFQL
Briefly: Inhibition of recombinant NAE (unknown origin) in presence of ATP at Km concentration by HTRF assay. Format: protein-complex assay.

Series [8] deals with T3, SUMO-activating enzyme (Homo sapiens, UniProt Q9UBT2). The series can be described thus: Inhibition of SAE in human HCT116 cells assessed as redistribution of SUMO2/3 proteins from nucleus to cytosol preincubated for 2 hrs followed by compound washout and measured immediately by immunofluorescence assay. Format: cell-based, HCT-116. Summed up: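 Washout format of the SUMO2/3 immunofluorescence assay in HCT116 cells. Cells were exposed to a range of concentrations for 2 h, then washed free of compound.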

Series [9] concerns the target T1, SUMO-activating enzyme (Homo sapiens). Briefly: Inhibition of SAE in human OCI-Ly10 cells xenografted in NCr nude mouse assessed as reduction in SUMO2/3 protein conjugates at 25 mg/kg, iv and measured up to 24 hrs by immunohistochemistry analysis. The format is organism-based. Conditions: HCT-116, time hrs <=24.
Series [10] is described as follows: AUC in rat blood at 1 mg/kg, iv. The format is ADME, organism-based. Also noted: dose 1 mg/kg.
Series [11] in a line: Clearance in rat plasma at 1 mg/kg, iv. The format is ADME, organism-based. Conditions: in vivo.
The nature of series [12]: Apparent permeability across basolateral to apical side in human Caco2 cells. The format is ADME, cell-based. Particulars: Caco-2.
The target of series [13] is T1, SUMO-activating enzyme (Homo sapiens). Briefly: Inhibition of SAE in human HCT116 cells xenografted in NCr nude mouse assessed as improvement in SUMO-inhibitor adduct durability at 50 mg/kg, iv and measured up to 16 hrs by mass spectrometry. Conditions: HCT-116. Format: organism-based. Summed up: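 Single IV dose at t = 0 to female Ncr nude mice bearing HCT-116 tumors, n = 3 per time point. Tumors harvested 2, 4, 8 and 16 h post-injection. Read-out is the adduct/SAE ratio: quantity of SUMO-compound adduct over quantity of total SAE enzyme, both measured by mass spectrometry. Values are averaged per time point.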

Series [14] in a line: AUC in rat plasma at 10 mg/kg, po. The format is ADME, organism-based. On the set-up: dose 10 mg/kg.
Series [15] in a line: Half life in rat plasma at 1 mg/kg, iv. The format is ADME, organism-based.
Series [16] in a line: Dissociation constant , pKa of the compound. Format: physicochemical.
The nature of series [17]: Efflux ratio of apparent permeability across basolateral to apical side over apical to basolateral side in human Caco-2 cells. The format is ADME, cell-based.
The target of series [18] is T3, SUMO-activating enzyme. Briefly: Inhibition of SAE in human HCT116 cells assessed as reduction in redistribution of SUMO2/3 proteins from nucleus to cytosol incubated for 4 hrs by immunofluorescence assay. Format: cell-based, HCT-116. Summed up:
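HCT-116 cells exposed to compound across a concentration range for 4 h, then stained with anti-SUMO2/3 monoclonal antibody. Automated imaging scored the nuclear (inner) to cytoplasmic (outer) SUMO2/3 ratio. IC50 taken from the dose response.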

For series [19], the target named is T3, SUMO-activating enzyme. Briefly: Inhibition of recombinant SAE (unknown origin) assessed as reduction in transfer of SUMO1 to UBC9 using SUMO1 as a substrate in presence of ATP at Km concentration by HTRF assay. Format: protein-complex assay. Summed up:
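HTRF transthiolation assay measuring transfer of SUMO1 to UBC9, the E2 for SAE.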

The test system of series [20] is HCT-116. The series can be described thus: Antitumor activity against human HCT-116 cells xenografted in Ncr/nude mouse assessed as tumor growth inhibition at 50 mg/kg, iv administered thrice per week for 21 days and measured twice weekly. The format is functional, organism-based. Conditions: time 21.0 day. Summed up: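 Female Ncr/nude mice carrying HCT-116 tumors (~200 mm3) were randomized, n = 8/group, with treatment from Day 1. Schedules were QD x21 (Days 1–21) or QD x3/week (three consecutive dosing days, four off). Tumor volume was measured twice weekly.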

Series [21] in a line: Clearance in rat blood at 1 mg/kg, iv. Format: ADME, organism-based. Particulars: in vivo.

T3 sequence (Q9UBE0 whole entry): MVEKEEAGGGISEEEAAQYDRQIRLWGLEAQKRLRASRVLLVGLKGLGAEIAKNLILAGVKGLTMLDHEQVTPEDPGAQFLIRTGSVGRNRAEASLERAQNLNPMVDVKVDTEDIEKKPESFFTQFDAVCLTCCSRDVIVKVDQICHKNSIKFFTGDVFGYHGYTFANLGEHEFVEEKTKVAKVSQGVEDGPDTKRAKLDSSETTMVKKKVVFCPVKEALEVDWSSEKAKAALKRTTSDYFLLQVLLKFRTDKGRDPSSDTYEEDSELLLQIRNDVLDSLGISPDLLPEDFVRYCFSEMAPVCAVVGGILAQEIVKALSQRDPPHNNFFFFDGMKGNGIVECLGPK
T3 sequence (Q9UBT2 whole entry): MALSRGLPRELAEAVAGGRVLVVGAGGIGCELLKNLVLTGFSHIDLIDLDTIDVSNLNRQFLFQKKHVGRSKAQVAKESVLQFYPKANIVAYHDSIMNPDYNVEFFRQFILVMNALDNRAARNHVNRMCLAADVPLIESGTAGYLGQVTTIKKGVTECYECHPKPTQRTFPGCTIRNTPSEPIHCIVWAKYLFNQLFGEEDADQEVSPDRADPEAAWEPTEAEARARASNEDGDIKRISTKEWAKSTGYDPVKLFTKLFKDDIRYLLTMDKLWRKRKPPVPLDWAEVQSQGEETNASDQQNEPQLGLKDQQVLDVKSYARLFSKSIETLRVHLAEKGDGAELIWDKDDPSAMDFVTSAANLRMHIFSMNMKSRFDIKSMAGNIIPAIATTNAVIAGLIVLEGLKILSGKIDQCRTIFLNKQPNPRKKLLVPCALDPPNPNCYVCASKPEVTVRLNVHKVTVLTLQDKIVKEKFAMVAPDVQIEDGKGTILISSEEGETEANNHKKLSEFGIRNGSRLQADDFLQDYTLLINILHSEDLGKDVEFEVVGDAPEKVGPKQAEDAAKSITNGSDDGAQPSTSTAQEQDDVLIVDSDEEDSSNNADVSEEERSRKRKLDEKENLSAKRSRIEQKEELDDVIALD

Turning to `Cc1sc(C(=O)c2cncnc2N[C@@H]2C[C@H](COS(N)(=O)=O)[C@@H](O)C2)cc1[C@@H]1NCCc2ccc(Cl)cc21`, the solubility – broadly, the dissolved amount per volume that the medium holds – at 24 h in series [1] is 20 mg/mL (≈ 34.6 mM). The AUC (as a rule, the area under the concentration-time curve, a measure of exposure) in series [2] worked out at 0.5 µM·h; in series [10], 31.2 µM·h; in [14] it was 0.3 µM·h. For the same molecule, the inhibition result in series [3], in [9] and in series [13] was “Active” in each case. The Papp A→B (in general, the apparent permeability from the apical to the basolateral side of a cell layer) in series [4] is 0.3 ×10⁻⁶ cm/s. The IC50 (commonly the point on the concentration scale where inhibition reaches its midpoint) in series [5] was greater than 1000 nM; in [7], 960 nM; in [8], 32 nM; in [18] it was 15 nM; in series [19] it was 1 nM. The outcome in series [6] and in series [20] was Active. Also, the clearance (as a rule, the volume of plasma or blood freed of the substance per unit of time) was determined as 61.7 mL/min/kg in series [11] and 1.67 mL/min/kg in series [21]. The Papp B→A (usually the apparent permeability from the basolateral to the apical side of a cell layer) in [12] stood at 46 ×10⁻⁶ cm/s. Further, the half-life – broadly, how long it takes for the measured level to halve – in [15] was 2.1 h. In addition, in series [16], the pKa – broadly, the pH at which an ionisable group is half protonated – stood at 3.6. Further, the efflux ratio – broadly, a quotient of directional permeabilities that is used to spot active efflux – in series [17] was greater than 16.

The record behind these values is ChEMBL document CHEMBL4834402, “Discovery of TAK-981, a First-in-Class Inhibitor of SUMO-Activating Enzyme for the Treatment of Cancer” (J Med Chem, 2021).
